Most compounds without a hit are left out; they make up all but 1.4% or so of the library.
FXIa inh 1536 – human FXIa protease inhibitors, primary screen, biochemical, 1536-well | Coagulation factor XI (Homo sapiens), P03951 | purified FXIa, Boc-Glu-Ala-Arg-AMC fluorogenic substrate | inhibition, % at 5 µM | actives 0.14% (n = 220,000) | AID 798, 2007;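 active = inhibition of at least 40%; inactive = inhibition below 40%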;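 also: fluorescence of freed AMC excited at 355 nm; 0% = enzyme without compound and 100% = no enzyme blank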
FXIIa inh 1536 – human FXIIa protease inhibitors, primary screen, biochemical, 1536-well; actives 0.3% (n = 220,000); purified FXIIa, Boc-QGR-AMC fluorogenic substrate, 2 h; AID 800, 2007; inhibition, % at 5 µM; Coagulation factor XII (Homo sapiens), P00748; in the data active = inhibition above about 40%;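 also: 0% = enzyme with no compound and 100% = blank without enzyme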
Target sequence (P00748 20-372 limits assumed): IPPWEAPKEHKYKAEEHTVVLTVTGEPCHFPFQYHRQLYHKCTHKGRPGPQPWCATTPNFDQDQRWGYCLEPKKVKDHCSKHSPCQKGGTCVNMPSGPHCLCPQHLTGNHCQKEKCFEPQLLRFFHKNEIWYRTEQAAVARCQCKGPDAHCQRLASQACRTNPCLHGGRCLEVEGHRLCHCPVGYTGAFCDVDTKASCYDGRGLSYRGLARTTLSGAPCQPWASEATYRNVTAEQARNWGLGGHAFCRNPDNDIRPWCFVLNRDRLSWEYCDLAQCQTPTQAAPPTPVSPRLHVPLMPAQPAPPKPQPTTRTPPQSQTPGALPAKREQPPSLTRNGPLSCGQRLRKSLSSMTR
Target sequence (P00748 373-615 limits assumed): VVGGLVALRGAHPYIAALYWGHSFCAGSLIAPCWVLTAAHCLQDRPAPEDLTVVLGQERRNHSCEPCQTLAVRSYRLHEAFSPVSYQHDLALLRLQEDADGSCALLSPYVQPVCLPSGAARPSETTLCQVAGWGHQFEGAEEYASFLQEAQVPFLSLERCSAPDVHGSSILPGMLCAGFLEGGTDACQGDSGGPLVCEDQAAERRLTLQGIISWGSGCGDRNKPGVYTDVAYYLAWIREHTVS
hK5 inh – human KLK5 protease inhibitors, primary screen, biochemical, 1536-well | Kallikrein-5 (Homo sapiens), Q9Y337 | recombinant hK5, fluorogenic AMC substrate cleavage | inhibition, % at 5 µM | actives 0.59% (n = 210,000) | AID 873, 2007;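 active = inhibition of 40% or more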;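 also: 0% = enzyme controls without compound and 100% = no-enzyme blanks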
Thrombin inh – human alpha-thrombin inhibitors, primary screen, counter-screen for coagulation protease inhibitor project, biochemical, 1536-well, fluorogenic AMC substrate. Prothrombin (Homo sapiens), P00734. Boc-VPR-AMC fluorogenic substrate cleavage. inhibition, % at 5 µM. actives 0.26% (n = 220,000);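 active = inhibition at or above 40%; inactive = inhibition below 40%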;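 also: 0% = enzyme with no compound and 100% = wells without enzyme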
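Material: human alpha-thrombin protein. Incubation: reaction at ambient temperature. Technique: fluorescence of released AMC, ex 355 nm, em 460 nm. Control set: no-compound enzyme wells and no-enzyme blanks. Also added: Boc-VPR-AMC substrate, 15 µM final. Buffer or medium: pH 7.5 Tris (50 mM) with NaCl 150 mM, Tween 20 0.05%.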
Calpain2 inh – inhibitors of pig calpain II, primary screen, biochemical, fluorogenic peptide substrate, 1536-well | purified calpain II, 30 min | inhibition, % at 16 µM | actives 0.37% (n = 220,000);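 active = inhibition above about 50%, limit read from the data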
An asterisk follows results filed as active; nt = no result given.

SMILES	FXIa inh 1536	FXIIa inh 1536	hK5 inh	Thrombin inh	Calpain2 inh
CCN(CC)S(=O)(=O)c1ccc2c(c1)c(=O)c(C(=O)NCc1cccs1)cn2C	5	12	-7	64*	-23
COC(=O)c1ccc(C(=O)OC)c(NC(=S)N2CCOCC2)c1	-3	9	-3	-5	-17
O=C(Nc1cccc2c1[nH]c1ccccc12)C(F)(F)F	17	24	-5	2	-8
CCOc1ccccc1NC(=O)C1CCCN(S(=O)(=O)c2cccc3nsnc23)C1 (stereo unspecified)	11	23	121*	11	17
COC(=O)c1cc(N2C(=O)C3C(C2=O)C2(C)C=CC3(C)O2)ccc1Cl (stereo unspecified)	5	6	44*	104*	-20
Cn1c(CCN2CCCCC2)nc2cc(NS(=O)(=O)c3ccc(Cl)cc3)ccc21	-2	9	-2	11	3
O=C(NCc1ccccn1)c1ccc(-c2ccccc2)cc1	-2	3	1	-6	-17
CCOC(=O)CSc1nnc(-c2ccc(OC)cc2)n1CC	19	26	78*	38	12
CCOC(=O)c1c(NC(=O)CSc2ncccn2)sc2c1CCN(Cc1ccccc1)C2	6	5	43*	39	46
CCOC(=O)C1=C(CNCCOc2ccc(OC)cc2)NC(=O)NC1c1ccc2c(c1)OCO2 (stereo unspecified)	0	3	7	3	14
CC(C)N(Cc1nc(-c2ccccc2)no1)C(=O)c1ccc(Cl)cc1	1	3	-4	-7	21
COc1ccccc1NC(=O)c1cc2ccccc2o1	-3	5	-11	-4	12
CC(C)(C)NC(=O)Cn1c(Cl)nc2ccccc21	-2	10	3	-6	-14
CCCn1c(=N)n(CC(=O)c2cccs2)c2ccccc21	5	17	7	8	-3
COC1(NS(=O)(=O)c2ccc(Br)cc2)C(C)=CC(=O)C=C1C	-5	7	-1	-1	-1
C=CCn1c(Cc2cccs2)nnc1SCC(=O)NCc1ccco1	48*	27	17	26	-30
CCN1/C(=C/c2ccc3cc(C)cc(C)c3[n+]2CC)Sc2cc(C)ccc21	-1	7	4	-3	39
O=C(Cn1nnc(-c2ccncc2)n1)NCCc1ccccc1	-2	9	48*	10	-95
NC(=O)CSc1nnc(COc2ccccc2)n1Cc1ccco1	3	8	0	nt	-13
CCn1c(C)nc2cc(S(=O)(=O)C(F)(F)C(F)C(F)(F)F)ccc21 (stereo unspecified)	-4	-6	3	-4	90*
O=C(Cc1cccs1)Nc1nnc(CCc2ccccc2)s1	41*	15	43*	54*	1
CC(C)c1ccc(NC(=O)Cn2cccc2C2=NC(c3ccccc3)CO2)cc1 (stereo unspecified)	20	20	-15	-5	24
COc1cc(C(=O)N2CCC(O)(c3ccccc3)CC2)cc(OC)c1OC	2	-6	51*	12	9
O=C(CCc1nnc(-c2ccc3c(c2)OCO3)o1)N1CCC(c2ccc(F)cc2)C1 (stereo unspecified)	-1	12	4	-2	-21
OC(CN1C2=NCCN2c2ccccc21)c1ccccc1 (stereo unspecified)	4	24	-5	2	-2
SMILES	FXIa inh 1536	FXIIa inh 1536	hK5 inh	Thrombin inh	Calpain2 inh
Cc1noc(C)c1S(=O)(=O)N1CCC(C(=O)NCCC2=CCCCC2)CC1	-9	1	-2	-4	10
CCCCCOC(=O)Nc1nnc(CCCCC)s1	4	47*	-21	-8	-19
O=C1NN(c2ccccc2)C(=O)/C1=C\c1cccc(OC(=O)c2cccs2)c1	49*	-1	5	0	0
CCc1ccccc1N1C(=O)[C@@H]2Cc3ccccc3CN2C1=O	-2	1	-3	-5	-6
CSc1nc2c(cc1C#N)CCC2	0	9	0	0	3
Cn1c(=N)n(CC(=O)c2cccs2)c2ccccc21	-3	16	45*	14	16
Cc1ccc(OCc2n[nH]c(=S)n2N)cc1C	-2	9	1	101*	-25
Cn1c(=O)c2cc(NC(=O)c3ccccc3Cl)c(=O)oc2n(C)c1=O	34	24	-8	80*	-13
NC(=O)C1(N2CCCCC2)CCN(Cc2ccc(F)cc2)CC1	0	11	49*	23	0
S=C(Nc1ccc(Cl)cc1Cl)NC1CCN(Cc2ccccc2)CC1	5	19	-9	-15	-12
O=C(Cn1nc(-c2ccc(Cl)cc2)ccc1=O)NCC1CCCO1 (stereo unspecified)	6	16	51*	17	-3
COc1ccc(/C=C2\CCCc3c2nc2ccccc2c3C(=O)OCC(=O)c2c(N)n(C)c(=O)n(C)c2=O)cc1	3	14	-12	-6	-43
Cc1ccc(CCNC(=O)CN(C)S(=O)(=O)c2ccc3c(c2)n(C)c(=O)c(=O)n3C)cc1	-3	3	-3	-3	-33
Cc1ccc(NC(=O)C2CCN(S(C)(=O)=O)CC2)cc1	13	26	49*	9	0
O=C(COc1cccc2cccnc12)N/N=C1\SCC(=O)N1CCc1ccccc1	0	5	4	2	13
CCC(=O)Nc1ccc(Cl)c(NC(=S)NC(=O)c2cc3ccccc3o2)c1	2	8	-18	1	51*
Cn1c2c(c(=O)n(C)c1=O)C(CC(=O)Nc1ccccc1F)C(=O)N2 (stereo unspecified)	-2	1	0	-7	8
CCN1CCN(c2nc(C)c3c(n2)CC(C)CC3=O)CC1 (stereo unspecified)	-1	4	2	-2	-9
O=C(Nc1ccccc1)N1CCOCC1	1	9	-2	2	-18
CCCOc1ccc(OCCNC2CCCC2)cc1	38	9	74*	23	18
Cc1ccc(-n2c(=O)c3ccccc3n(CC(=O)C(C)(C)C)c2=O)cc1	28	26	46*	9	3
CCOc1ccc(NC(=O)c2ccccc2SC)cc1	1	3	1	3	15
CCOC(=O)c1sc(NC(=O)CSc2nnc(Cc3ccccc3)o2)c(C(=O)OCC)c1C	9	22	74*	12	30
N#C/C(=C(/O)c1ccc(F)cc1)c1nc2ccccc2s1	9	12	7	-8	-20
CCn1cc(C(=O)NCc2ccco2)c(=O)c2cc(S(=O)(=O)N3CCCC3)ccc21	3	10	1	83*	25

From PubChem BioAssay
